From ChEMBL document CHEMBL2375264, “Potent naphthoquinones against antimony-sensitive and -resistant Leishmania parasites: synthesis of novel α- and nor-α-lapachone-based 1,2,3-triazoles by copper-catalyzed azide-alkyne cycloaddition” (Eur J Med Chem, 2013)

Legend:
[1] = Selectivity index, ratio of CC50 for Swiss mouse peritoneal macrophages to IC50 for antimony-resistant Leishmania amazonensis MHOM/BR/1989/BA199 promastigote; assay type: functional
Summary of the method: (§1)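 SI = CC50/IC50. CC50 comes from Swiss mouse peritoneal macrophages, harvested by lavage with cold RPMI-1640 lacking FBS. Cells seeded at 4.0 × 10⁶/mL, allowed to adhere 1 h, then washed free of non-adherent cells. Viability read by MTT (5 mg/mL stock, 4 h).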

Leishmania amazonensis [2] = experiment: Antileishmanial activity against antimony-resistant Leishmania amazonensis MHOM/BR/1989/BA199 promastigote infected in Swiss mouse peritoneal macrophages after 72 hrs; assay type: functional, organism-based; details: MHOM/BR/1989/BA199, 72 h
Summary of the method: (§2)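 Promastigotes of Sb(III)-sensitive and -resistant lines (resistant to Sb(III) up to 2700), maintained at 25 °C, pH 7.0, in α-MEM with 10% heat-inactivated FBS, kanamycin, ampicillin, L-glutamine, hemin and biopterin. Drugs dissolved in DMSO, diluted in α-MEM across a concentration range, final DMSO ≤0.2%.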

[3] = Selectivity index, ratio of CC50 for Swiss mouse peritoneal macrophages to IC50 for antimony-sensitive Leishmania amazonensis MHOM/BR/1989/BA199 promastigote; assay type: functional
Summary of the method: (§3)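 SI = CC50 / IC50. CC50 is from Swiss mouse peritoneal macrophages, read by MTT after lavage and 1 h adherence. […] Promastigotes grown in α-MEM with 10% heat-inactivated FBS, hemin and biopterin, pH 7.0, 25 °C. DMSO ≤0.2% final. Triplicate.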

[4] = Cytotoxicity against Swiss mouse peritoneal macrophages after 24 hrs by MTT assay; assay type: cell-based, Peritoneal macrophage cell
Summary of the method: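 Macrophages from peritoneal lavage of Swiss mice with cold FBS-free RPMI-1640. Cells seeded at 4.0 × 10⁶/mL, adhered 1 h, non-adherent cells washed off. Compounds were DMSO stocks diluted in medium over a concentration range, final DMSO ≤0.2%. Viability read by MTT (5 mg/mL solution, 4 h further incubation). CC50 taken as the 50% cytotoxic concentration.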

Leishmania amazonensis [5] = experiment: Antileishmanial activity against antimony-sensitive Leishmania amazonensis MHOM/BR/1989/BA199 promastigote infected in Swiss mouse peritoneal macrophages after 72 hrs; assay type: functional, organism-based; details: MHOM/BR/1989/BA199, 72 h; summary of the method: as §2
Leishmania infantum [6] = experiment: Antileishmanial activity against antimony-sensitive Leishmania infantum MCAN/BR/2002/BH400 promastigote infected in Swiss mouse peritoneal macrophages after 72 hrs; assay type: functional, organism-based; details: MCAN/BR/2002/BH400, 72 h; summary of the method: as §2
[7] = Selectivity index, ratio of CC50 for Swiss mouse peritoneal macrophages to IC50 for antimony-sensitive Leishmania infantum MCAN/BR/2002/BH400 promastigote; assay type: functional; summary of the method: as §3
[8] = Selectivity index, ratio of CC50 for Swiss mouse peritoneal macrophages to IC50 for antimony-resistant Leishmania infantum MCAN/BR/2002/BH400 promastigote; assay type: functional; summary of the method: as §1
Leishmania infantum [9] = experiment: Antileishmanial activity against antimony-resistant Leishmania infantum MCAN/BR/2002/BH400 promastigote infected in Swiss mouse peritoneal macrophages after 72 hrs; assay type: functional, organism-based; details: MCAN/BR/2002/BH400, 72 h; summary of the method: as §2
Leishmania amazonensis [10] = experiment: Ratio of potassium antimonyl tartrate IC50 to compound IC50 for antimony-sensitive Leishmania amazonensis MHOM/BR/1989/BA199 promastigote infected in Swiss mouse peritoneal macrophages; assay type: functional
Leishmania infantum [11] = experiment: Ratio of potassium antimonyl tartrate IC50 to compound IC50 for antimony-sensitive Leishmania infantum MCAN/BR/2002/BH400 promastigote infected in Swiss mouse peritoneal macrophages; assay type: functional

SMILES | Ratio CC50/IC50 [1] | IC50 (Leishmania amazonensis [2]) [µM] | Ratio CC50/IC50 [3] | CC50 at 24 h [4] [µM] | IC50 (Leishmania amazonensis [5]) [µM] | IC50 (Leishmania infantum [6]) [µM] | Ratio CC50/IC50 [7] | Ratio CC50/IC50 [8] | IC50 (Leishmania infantum [9]) [µM] | Ratio IC50 (Leishmania amazonensis [10]) | Ratio IC50 (Leishmania infantum [11])
CC(C)(O)c1cn(C2C3=C(OC2(C)C)C(=O)c2ccccc2C3=O)nn1 (centres undefined) | 2.71 | 7.31 | 1.39 | 19.8 | 14.2 | 1.55 | 12.78 | 15.01 | 1.32 | – | –
CC1(C)OC2=C(C(=O)C(=O)c3ccccc32)C1n1cc(-c2ccccc2)nn1 (centres undefined) | 3.32 | 1.03 | 3.08 | 3.42 | 1.11 | 1 | 3.42 | 3.29 | 1.04 | 23 | 15.5
CC(C)=CCC1=C(O)C(=O)c2ccccc2C1=O [LAPACHOL] | 0.94 | 63.3 | 0.58 | 59.3 | 102 | 34.7 | 1.71 | 0.59 | 99.9 | – | –
CC(C)=CC1=C(O)C(=O)c2ccccc2C1=O | – | > 100 | <0.15 | 14.6 | > 100 | > 100 | <0.15 | – | > 100 | – | –
O=C1C=C(n2cc(-c3ccc(Br)cc3)nn2)C(=O)c2ccccc21 | 0.43 | 50.1 | 0.37 | 21.4 | 57.8 | 17.2 | 1.24 | 1.52 | 14.1 | 2.2 | 2
O=C1C=C(n2cc(-c3ccc([N+](=O)[O-])cc3)nn2)C(=O)c2ccccc21 | – | > 100 | <0.5 | 50 | > 100 | > 100 | <0.5 | – | > 100 | 2.2 | 2
CCCCCc1cn(C2C3=C(OC2(C)C)C(=O)c2ccccc2C3=O)nn1 (centres undefined) | 14 | 1.14 | 7.29 | 16 | 2.19 | 1.05 | 15.02 | 14 | 1.14 | – | –
O=C1C=C(n2cc(-c3ccccc3)nn2)C(=O)c2ccccc21 | 1.28 | 7.94 | 0.61 | 10.2 | 16.7 | 21.6 | 0.47 | 0.59 | 17.2 | 2.2 | 2
CC1(C)OC2=C(C(=O)C(=O)c3ccccc32)C1n1cc(-c2ccc([N+](=O)[O-])cc2)nn1 (centres undefined) | 1.35 | 2.95 | 0.98 | 3.35 | 3.41 | 3.25 | 1.03 | 1.02 | 3.28 | 23 | 15.5
CCCc1cn(C2CC(C)(C)OC3=C2C(=O)c2ccccc2C3=O)nn1 (centres undefined) | 1.83 | 8.04 | 3.38 | 14.8 | 4.37 | 5.9 | 2.5 | 4.31 | 3.43 | – | –
CC1(C)CC2=C(O1)c1ccccc1C(=O)C2=O [NOR-BETA-LAPACHONE] | 0.97 | 1.59 | 0.62 | 1.55 | 2.48 | 1.14 | 1.36 | 0.97 | 1.6 | – | –
CC1(C)CC2=C(O1)C(=O)c1ccccc1C2=O | 0.5 | 1.54 | 0.28 | 0.77 | 2.72 | 1.54 | 0.5 | 0.6 | 1.28 | – | –
